From publication PMC5901648 (Cancer, 2017)
Where a name gives a salt, the structure may show the parent alone. Read-outs that look alike come from different tables or passages of the source.

Legend:
[1] = in vivo studies; cited from earlier work
[2] = system: patients with advanced solid tumors; conditions: cited from earlier work; for stable disease (SD) as best response, patients: advanced solid tumors
[3] = Plasma pharmacokinetics of pracinostat; assay type: in vivo, human; conditions: for half-life / Tmax / AUC(0-inf) / Cmax: human, plasma; for AUC(0-inf): AUC0-inf
Method in brief: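 The test compound was given orally at 10–120 mg to patients with hematologic malignancies. AUC0-inf was noncompartmental, t1/2 came from the terminal log-linear phase (≥3 last points), and Cmax/Tmax were read from the curves.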

[4] = system: histone H3 acetylation (AcH3) in peripheral blood mononuclear cells; assay: Pharmacodynamics: AcH3 levels in PBMCs; assay type: in vivo, human; conditions: ten subjects; maximal at 3 h post-dose; no dose-dependent increase
[5] = system: patients with advanced hematological malignancies; assay: Phase 1 dose escalation, safety and toxicity, Arm 1; conditions: human, in vivo
[6] = system: patients with advanced hematological malignancies; assay: Efficacy; assay type: in vivo, human
HDAC = conditions: pan-HDACI; cited from earlier work
[7] = cited from earlier work
[8] = po, 40 mg, Day 15, 40 mg oral, n=5, mean±SD
[9] = po, 40 mg, Day 1, 40 mg oral, n=6, mean±SD
[10] = po, 60 mg, Day 1, 60 mg oral, n=3, mean±SD
[11] = po, 60 mg, Day 15, 60 mg oral, n=3, mean±SD
[12] = po, 80 mg, Day 1, 80 mg oral, n=3, mean±SD
[13] = po, 80 mg, Day 15, 80 mg oral, n=3, mean±SD
[14] = po, 100 mg, Day 1, 100 mg oral, n=3, mean±SD
[15] = po, 100 mg, Day 15, 100 mg oral, n=3, mean±SD
[16] = po, 120 mg, Day 1, 120 mg oral, n=6, mean±SD
[17] = po, 120 mg, Day 15, 120 mg oral, n=2, mean

CCCCc1nc2cc(/C=C/C(=O)NO)ccc2n1CCN(CC)CC [Pracinostat, 3-[2-butyl-1-(2-diethylaminoethyl)-1H-benzoimidazol-5-yl]-N-hydroxyacrylami-hydrochloride]
increased half-life (t1/2) compared to vorinostat [1]: 3.3 fold
increased oral bioavailability compared to vorinostat [1]: 4.1 fold
stable disease (SD) as best response, patients ([2]; ref 12): 32%
stable disease (SD) as best response, patients ([2]; ref 13): 21%
dose of early emergence of grade 3 TRAEs and DLTs ([2]; continuous 5-day dosing every 2 weeks): 20 mg
accumulation between Day 1 and Day 15 following repeated dosing ([3]; 100-mg dose level): moderate accumulation
plasma concentrations relative to IC50 for HDAC 1, 2, and 3 ([3]; all dose levels): above the 50% inhibitory concentration (IC50)
half-life ([3]; oral, 120 mg, prolonged t1/2 reaching, discussion summary): ≤ 14 h
Tmax ([3]; oral, range over dose levels, 40-120 mg, Days 1 and 15): 0.8 to 1.3 h
half-life ([3]; oral, mean t1/2, range over dose levels, 40-120 mg, Days 1 and 15): 7 to 14.1 h
AUC(0-inf) [3, 8]: 477 ± 191 ng·h/mL
Cmax [3, 9]: 84 ± 34 ng/mL
Cmax [3, 8]: 64 ± 19 ng/mL
Tmax [3, 9]: 1.1 ± 0.7 h
Tmax [3, 8]: 1.3 ± 0.7 h
half-life ([3]; po, 40 mg, t1/2, Day 1, 40 mg oral, n=6, mean±SD): 9.4 ± 3.5 h
half-life ([3]; po, 40 mg, t1/2, Day 15, 40 mg oral, n=5, mean±SD): 10.7 ± 2.3 h
AUC(0-inf) [3, 10]: 948 ± 1140 ng·h/mL
AUC(0-inf) [3, 11]: 766 ± 746 ng·h/mL
Cmax [3, 10]: 133 ± 117 ng/mL
Cmax [3, 11]: 118 ± 135 ng/mL
Tmax [3, 10]: 1 ± 0.5 h
Tmax [3, 11]: 0.8 ± 0.3 h
half-life ([3]; po, 60 mg, t1/2, Day 1, 60 mg oral, n=3, mean±SD): 12.1 ± 2.3 h
half-life ([3]; po, 60 mg, t1/2, Day 15, 60 mg oral, n=3, mean±SD): 11.8 ± 3.4 h
AUC(0-inf) [3, 12]: 1050 ± 803 ng·h/mL
AUC(0-inf) [3, 13]: 977 ± 459 ng·h/mL
Cmax [3, 12]: 189 ± 182 ng/mL
Cmax [3, 13]: 164 ± 122 ng/mL
Tmax [3, 12]: 1.3 ± 0.8 h
Tmax [3, 13]: 1.2 ± 0.3 h
half-life ([3]; po, 80 mg, t1/2, Day 1, 80 mg oral, n=3, mean±SD): 7 ± 1.1 h
half-life ([3]; po, 80 mg, t1/2, Day 15, 80 mg oral, n=3, mean±SD): 9.3 ± 4.1 h
AUC(0-inf) [3, 14]: 1170 ± 347 ng·h/mL
AUC(0-inf) [3, 15]: 1980 ± 682 ng·h/mL
Cmax [3, 14]: 187 ± 99 ng/mL
Cmax [3, 15]: 314 ± 143 ng/mL
Tmax [3, 14]: 1.2 ± 0.3 h
Tmax [3, 15]: 1 ± 0.5 h
half-life ([3]; po, 100 mg, t1/2, Day 1, 100 mg oral, n=3, mean±SD): 8.4 ± 1.1 h
half-life ([3]; po, 100 mg, t1/2, Day 15, 100 mg oral, n=3, mean±SD): 13.7 ± 5.6 h
AUC(0-inf) [3, 16]: 1360 ± 725 ng·h/mL
AUC(0-inf) [3, 17]: 757 ng·h/mL
Cmax [3, 16]: 202 ± 83 ng/mL
Cmax [3, 17]: 96 ng/mL
Tmax [3, 16]: 1.2 ± 0.4 h
Tmax [3, 17]: 1 h
half-life ([3]; po, 120 mg, t1/2, Day 1, 120 mg oral, n=6, mean±SD): 10.8 ± 3 h
half-life ([3]; po, 120 mg, t1/2, Day 15, 120 mg oral, n=2, mean): 14.1 h
effect of AZA administration on PK parameters for pracinostat ([3]; in vivo): not affected
AcH3 levels in PBMCs [4]: increased across all dose levels
AEs leading to a dose-interruption, patients [5]: 34%
AEs leading to a dose-reduction, patients [5]: 27%
Anemia, treatment-related adverse event, All Grades [5]: 5%
Anemia, treatment-related adverse event, Grade ≥ 3 [5]: 5%
Anorexia, treatment-related adverse event, All Grades [5]: 23%
Anorexia, treatment-related adverse event, Grade ≥ 3 [5]: 2%
Constipation, treatment-related adverse event, All Grades [5]: 5%
Constipation, treatment-related adverse event, Grade ≥ 3 [5]: 0%
Diarrhea, treatment-related adverse event, All Grades [5]: 16%
Diarrhea, treatment-related adverse event, Grade ≥ 3 [5]: 2%
Elevated ALT, treatment-related adverse event, All Grades [5]: 0%
Elevated ALT, treatment-related adverse event, Grade ≥ 3 [5]: 0%
Fatigue, treatment-related adverse event, All Grades [5]: 41%
Fatigue, treatment-related adverse event, Grade ≥ 3 [5]: 11%
Infections, treatment-related adverse event, All Grades [5]: 9%
Infections, treatment-related adverse event, Grade ≥ 3 [5]: 9%
Nausea, treatment-related adverse event, All Grades [5]: 30%
Nausea, treatment-related adverse event, Grade ≥ 3 [5]: 0%
Neutropenia, treatment-related adverse event, All Grades [5]: 2%
Neutropenia, treatment-related adverse event, Grade ≥ 3 [5]: 2%
QTc prolongation, treatment-related adverse event, All Grades [5]: 7%
QTc prolongation, treatment-related adverse event, Grade ≥ 3 [5]: 5%
Thrombocytopenia, treatment-related adverse event, All Grades [5]: 14%
Thrombocytopenia, treatment-related adverse event, Grade ≥ 3 [5]: 11%
Vomiting, treatment-related adverse event, All Grades [5]: 14%
Vomiting, treatment-related adverse event, Grade ≥ 3 [5]: 0%
discontinuation of pracinostat due to an AE, patients [5]: 25%
patients who experienced a grade ≥ 3 TRAE [5]: 20%
patients who experienced at least 1 TRAE [5]: 77%
pracinostat doses at which grade ≥ 3 thrombocytopenia was experienced [5]: ≥ 80 mg
DLTs, patients ([5]; 28 days): 13%
doses at which DLTs occurred ([5]; 28 days): ≥ 40 mg
recommended phase II dose (RP2D) ([5]; po, 28 days): 60 mg
PFS of responding AML patient ([6]; 80 mg dose level, 11 cycles): 362 days
PFS of responding AML patient ([6]; 120 mg dose level, 8 cycles): 197 days
progressive disease ([6]; 32 evaluable patients): 31%
responders (CR or CCyR) ([6]; 32 evaluable patients): 6%
Median OS ([6]; 95% CI: 114.0- NA): 362 days
patients who died ([6]; Thirteen patients of 44): 30%
potency relative to vorinostat (HDAC): about twice

O=C(CCCCCCC(=O)Nc1ccccc1)NO [vorinostat]
half-life [7]: 1 to 2 h
